Screening results: PubChem, Sanford-Burnham Center for Chemical Genomics
PMI activator: phosphomannose isomerase (human) activation; P34949; purified human PMI, coupled resazurin fluorescence, 20 min; active compounds read high; 1 = vehicle control, 0 substrate-free wells; activation factor at 20 µM; 190,000 tested, 0.005% active; AID 1214;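 active means activation factor of 2 or more at 20 µM, relative to plate controls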
Target sequence (P34949 whole entry, looked up): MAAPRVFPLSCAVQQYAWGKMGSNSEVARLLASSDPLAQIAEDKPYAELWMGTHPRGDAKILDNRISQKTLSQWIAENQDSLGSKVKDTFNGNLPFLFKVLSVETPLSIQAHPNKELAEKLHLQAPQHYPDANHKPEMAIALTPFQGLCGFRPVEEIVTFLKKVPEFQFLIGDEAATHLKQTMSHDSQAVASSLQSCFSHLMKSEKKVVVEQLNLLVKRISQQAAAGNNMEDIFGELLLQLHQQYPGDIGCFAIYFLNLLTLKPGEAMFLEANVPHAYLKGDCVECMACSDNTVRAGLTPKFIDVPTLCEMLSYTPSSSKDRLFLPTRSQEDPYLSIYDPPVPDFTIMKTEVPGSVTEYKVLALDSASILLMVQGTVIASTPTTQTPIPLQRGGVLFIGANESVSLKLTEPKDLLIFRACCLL
TNAP inh no acc: TNAP (human) inhibition, acceptor-free conditions; P05186; purified TNAP, CDP-star luminescence, 30 min; inhibition, % at 20 µM; 200,000 tested, 0.26% active;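 active means tissue-nonspecific alkaline phosphatase inhibition above about 50% at 20 µM in the single-dose screen, limit read from the data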;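 further: 0% = DMSO negative control and 100% = EDTA positive control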
TNAP inh hi DEA: inhibitors of human TNAP at high phosphate acceptor concentration; P05186; purified TNAP, CDP-star luminescence, 1 M DEA; inhibition, % at 20 µM; 200,000 tested, 0.03% active;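 active means over 50% inhibition of tissue-nonspecific alkaline phosphatase at 20 µM in the single-dose screen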;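 further: plate controls were DMSO wells for no effect and EDTA-quenched wells as full inhibition for full effect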
PMI act satM6P: activators of human phosphomannose isomerase at near-saturating mannose 6-phosphate. P34949. coupled PMI enzyme assay, resazurin fluorescence, 20 min; active compounds read high; 1 = untreated enzyme, 0 = substrate-free blank. activation factor at 20 µM. 190,000 tested, 0.34% active;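 active means activation factor of 2 or more at 20 µM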
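Test system: human phosphomannose isomerase with PGI, G6PDH, diaphorase coupling enzymes / Doses: 20 µM compound, 1% DMSO / Times: enzyme reaction with compound 20 min at room temperature / Measured by: Diaphorase-driven resazurin-to-resorufin fluorescence, excitation 544, emission 590 nm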
TNAP act hi DEA: increases human TNAP activity under high phosphate acceptor concentration; P05186; purified TNAP, CDP-star luminescence, 1 M DEA, 30 min; active compounds read high; 0 = EDTA background, 1 = DMSO-only activity; activation factor at 20 µM; 200,000 tested, under 10 active; AID 1136;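 active means activation factor at least 2 at 20 µM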
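Control set: EDTA negative control, DMSO positive control / Assay system: human TNAP / Quantity: TNAP 1/800 final / Evaluation: TNAP activation factor scaled between EDTA and DMSO control wells / Measured by: luminescent substrate turnover signal / Compound dosing: one dose, 20 µM / Times: 30 min enzyme reaction at room temperature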
* hit, by the source's call. An excerpt weighted towards active compounds, which were near 0.62% of everything screened.

SMILES | PMI activator | TNAP inh no acc | TNAP inh hi DEA | PMI act satM6P | TNAP act hi DEA
O=C(NNc1ccc(O)cc1)c1ccc(Br)cc1 | 1.5 | 44 | 2 | 2.2* | 1
Cc1cc(C)c2c(N=NN(C)C)[nH]nc2n1 | 1.4 | 52* | -2 | 1.5 | 1
c1ccc2sc(N3CCN(Cc4nnnn4CC4CCCO4)CC3)nc2c1 (configuration not stated) | 1.1 | -11 | -4 | 1.1 | 1
O=C(CN1C(=O)c2ccccc2S1(=O)=O)NC(Nc1ccccc1F)C(Cl)(Cl)Cl (configuration not stated) | 1 | 14 | 0 | 1 | 1
O=C1CC(=C2c3ccccc3-c3ccccc32)C(=O)N1CCCCN1CCN(c2ccccc2)CC1 | 1.5 | -7 | 0 | 2.1* | 1
Brc1ccc(C2NCCS2)cc1 (configuration not stated) | 1.5 | 72* | 2 | 1.4 | 1
O=C(O)CC(NC(=O)OCc1ccccc1)c1ccccc1 (configuration not stated) | 1 | -5 | -6 | 1 | 1.1
O=S(=O)(Nc1ccc2c(c1)nc1n2CCN(Cc2ccccc2)C1)c1ccc(F)cc1 | 1.6 | -14 | -10 | 2.1* | 1.1
CCOC(=O)c1sc(NC(=O)CSc2nc3c(c(=O)n2-c2ccc(F)cc2)SCC3)c(C(=O)OCC)c1C | 0.9 | 1 | 0 | 0.8 | 1
Cc1ccc(S(=O)(=O)Nc2ccc3c(c2)nc2n3CCN(Cc3ccccc3)C2)cc1 | 1.5 | -5 | 0 | 2.2* | 1
O=C(/C=C/c1ccc(Cl)cc1)NCc1ccco1 | 1 | -7 | -6 | 1 | 1.1
O=C1OC(/C(=C\Nc2cc(Cl)ccc2O)[N+](=O)[O-])c2ccccc21 (configuration not stated) | 0.9 | 37 | 16 | 0.9 | 0.8
Cc1[nH]n(-c2ccccc2)c(=O)c1/C=N/NC(=O)c1cccc([N+](=O)[O-])c1 | 0.8 | 4 | -6 | 1 | 1.1
CCc1c(C)[nH]c2nc3ccccc3n2c1=O | 1.1 | 51* | -1 | 1 | 1
Cc1cc(=O)[nH]c(N=N/C(=N/Nc2ccc(O)cc2)c2ccccc2)n1 | 1.9 | 45 | 46 | 2.3* | 0.5
N#CC1(NC(=O)CN2CCc3ccccc3C2)CCCC1 | 1.1 | -2 | -5 | 1 | 1
O=C(Nc1ccc(F)cc1F)c1cc(=O)n(-c2ccccc2)c(=O)[nH]1 | 1.1 | -54 | -6 | 1 | 1.1
O=C(c1ccccc1Sc1ccc([N+](=O)[O-])cc1Cl)N1CCOCC1 | 1.7 | 3 | -1 | 2.1* | 1
Cc1[nH]c2ccccc2c1C(=O)CSc1nc2ncc(Cl)cc2[nH]1 | 1.1 | 58* | 1 | 1.3 | 1
O=C(c1ccc(Cl)cc1)c1c[nH]c(C(=O)C(Cl)(Cl)Cl)c1 | 1.1 | -8 | -2 | 1.3 | 1
COc1ccc(-c2csc(C3=C(O)CN(C(C)C)C3=N)n2)cc1OC | 0.9 | -32 | -2 | 0.9 | 1
O=S(=O)(Nc1ccc2c(c1)nc1n2CCN(Cc2ccccc2)C1)c1ccc(Cl)cc1 | 1.6 | -14 | -2 | 2.2* | 1
Cc1ccc(SCc2cc(=O)[nH]c(Nc3nc(C)c4ccc(C)cc4n3)n2)cc1 | 1.5 | -110 | -3 | 2* | 1
O=C(COC(=O)c1n[nH]c2ccccc12)NC(=O)NC1CCCCC1 | 1 | 7 | -2 | 1 | 1
O=C(O)c1ccccc1C(=O)NNc1ccc(F)cc1F | 1.6 | -12 | -2 | 2.5* | 1
SMILES | PMI activator | TNAP inh no acc | TNAP inh hi DEA | PMI act satM6P | TNAP act hi DEA
O=C(COC(=O)c1ccccc1Br)Nc1cc(S(=O)(=O)N2CCOCC2)ccc1N1CCCC1 | 1.2 | 2 | -4 | 1.1 | 1
O=C(CSc1n[nH]c(-c2ccccc2F)n1)NCC(=O)Nc1ccc(F)c(F)c1F | 1 | 89* | 2 | 1 | 1
COc1cccc(/C=N/Nc2ccc(S(=O)(=O)O)cc2)c1O | 1.4 | -10 | -3 | 2.1* | 1
COc1ccccc1C(=O)C1CCCN(C(=O)c2cccc(-n3cccn3)c2)C1 (configuration not stated) | 1 | -13 | -6 | 1 | 1.1
CCC(C)C(NC(=O)C1CCC(C)CC1)C(=O)NC1CCN(Cc2ccccc2)CC1 (configuration not stated) | 0.9 | -7 | -3 | 1 | 1
Cc1[nH]n(-c2cccc3ccccc23)c(=O)c1/C=N/NC(=O)c1cccc([N+](=O)[O-])c1 | 1.1 | 51* | 12 | 1.2 | 0.9
CCOc1ccc(/C=N/NC(=O)c2cc(-c3cccn3C)n[nH]2)cc1 | 1 | 79* | 7 | 1 | 0.9
CCC(=O)n1nc(-c2ccc(Cl)cc2)nc1SC | 0.9 | 60* | 0 | 0.9 | 1
COc1ccc(NC(=O)c2cc(=O)[nH]c(=O)[nH]2)cc1S(=O)(=O)Nc1ccccc1Cl | 0.9 | -4 | -7 | 0.9 | 1.1
COc1cc(C2OCC3C(c4ccc(OC5OC(CO)C(O)C(O)C5O)c(OC)c4)OCC23)ccc1O (configuration not stated) | 0.7 | 64* | 1 | 0.7 | 1
CCOC(=O)C1(CC/C(C)=N\NC(N)=O)CC(C)(C)OC1=O (configuration not stated) | 0.9 | -9 | 2 | 1 | 1
CCn1cc2c(c1-c1cccc(C)c1)c(=O)n(C)c(=O)n2C | 1.5 | -11 | -5 | 2.1* | 1.1
c1ccc(-c2nnc(CN3CCCc4ccccc43)o2)cc1 | 1.5 | -11 | -4 | 2.1* | 1
Cc1cc(-n2cnnn2)ccc1C(C)C | 0.9 | -11 | -4 | 0.9 | 1
O=Cc1ccc(-c2ccccc2C(=O)O)o1 | 1 | -4 | 1 | 1 | 1
O=C(O)c1cc(-c2ccccc2Cl)n[nH]1 | 1 | 96* | 10 | 1.1 | 0.9
O=C1CC(=C(c2ccccc2)c2ccccc2)C(=O)N1CCCN1CCN(c2cccc(Cl)c2)CC1 | 0.9 | -10 | -4 | 0.9 | 1
CC1CCCCN1C(=O)COC(=O)c1n[nH]c2ccccc12 (configuration not stated) | 1 | 55* | -3 | 1 | 1
O=C(O)c1ccccc1C(=O)NNc1cccc(Cl)n1 | 1.3 | -58 | -31 | 1 | 1.3
COc1ccccc1-c1nc(SCc2ccccn2)n[nH]1 | 1 | 84* | -1 | 1 | 1
CCCC(=O)N(c1ccc(C(=O)O)cc1)c1nc(-c2ccccc2)c(C)s1 | 0.9 | -4 | -5 | 0.9 | 1.1
O=S(=O)(Nc1ccc2c(c1)nc1n2CCN(Cc2ccccc2)C1)c1ccccc1 | 1.5 | -3 | -1 | 1.9 | 1
O=c1cc(-c2ccccc2)[nH]c2nc3ccccc3n12 | 0.9 | 32 | -1 | 0.9 | 1
CS/C(=N\S(=O)(=O)c1cccs1)NC(=O)CSc1nc2ccccc2s1 | 1.7 | -12 | -6 | 2.4* | 1.1
CC(=O)Nc1ccc(S(=O)(=O)N2CCN(Cc3cccc([N+](=O)[O-])c3)CC2)cc1 | 1 | 1 | -3 | 1 | 1
O=C(NNc1ccc([N+](=O)[O-])cc1)c1ccccc1Cl | 1.1 | 32 | 41 | 1 | 0.6
CCCC(=O)n1nc(-c2cccnc2)nc1NCc1cccs1 | 0.9 | 48 | 0 | 1 | 1
